ChEMBL document CHEMBL1124127, “Central dopaminergic and 5-hydroxytryptaminergic effects of C3-methylated derivatives of 8-hydroxy-2-(di-n-propylamino)tetralin” (J Med Chem, 1988)

What was measured:
[1] = system: Rattus norvegicus; experiment: Effect on in vivo accumulation of dopamine(DA) was measured in rat limbic system at 50(Micromol/kg) dose; type: functional
How it was run: (§1)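 Non-reserpinized rats got the test drug sc in the neck (5 mL/kg) 60 min before death, and NSD 1015 (573 µmol/kg ip) 30 min before death. After decapitation, the limbic system was dissected on ice, frozen and homogenized in 0.1 M perchloric acid with α-methyl-DOPA internal standard. DA was measured by ion-pair reversed-phase HPLC with electrochemical detection. Data are mean ± SEM (controls n=17-19, treated 3-7), analysed by ANOVA/Dunnett.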

[2] = system: Rattus norvegicus; experiment: Effect on in vivo accumulation of 5-HTP was measured in rat limbic system at 50(Micromol/kg) dose; type: functional
How it was run: (§2)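 Rats not pretreated with reserpine received test drug (hydrochloride or hydrobromide salt) sc in the neck region 60 min before death. NSD 1015 decarboxylase inhibitor (100 mg/kg, i.e., 573 μmol/kg, ip) was given 30 min before decapitation. Brain was dissected on ice. Tissue was homogenized in 0.1 M perchloric acid with α-methyl-DOPA internal standard. Analytes were quantified by ion-pair reversed-phase HPLC-electrochemical detection. Values are means ± SEM, n = 3-7 per treated group.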

[3] = system: Rattus norvegicus; experiment: Effect on in vivo accumulation of […] was measured in rat corpus striatum at 50(Micromol/kg) dose; type: functional; how it was run: as §2
[4] = target: T1, 5-hydroxytryptamine receptor 1A (Rattus norvegicus, UniProt P19327); experiment: (§3) In vitro Inhibitory activity tested at 5-hydroxytryptamine 1A receptor binding site in rat; type: functional
T1 sequence (P19327 whole entry): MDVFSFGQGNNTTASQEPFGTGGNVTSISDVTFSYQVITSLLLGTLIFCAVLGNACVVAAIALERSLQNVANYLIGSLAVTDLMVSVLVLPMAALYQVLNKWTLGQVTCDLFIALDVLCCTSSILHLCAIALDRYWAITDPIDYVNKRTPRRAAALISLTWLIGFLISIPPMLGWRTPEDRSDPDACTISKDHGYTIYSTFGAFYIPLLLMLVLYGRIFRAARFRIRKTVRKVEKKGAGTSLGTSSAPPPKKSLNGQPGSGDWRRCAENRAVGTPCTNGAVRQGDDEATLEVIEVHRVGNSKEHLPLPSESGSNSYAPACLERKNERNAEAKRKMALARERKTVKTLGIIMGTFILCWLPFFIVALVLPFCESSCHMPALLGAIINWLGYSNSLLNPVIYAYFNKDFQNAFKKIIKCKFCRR
How it was run: (§4)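 Competition binding used rat brain membranes washed in 50 mM Tris-HCl pH 7.4, preincubated 10 min at 37 °C to remove 5-HT, and used at 10 mg wet tissue/mL. Assay: 1 nM [3H]-8-OH-DPAT, 3 mM CaCl2, 100 µM pargyline, 15 min at 37 °C, then filtration on PEI-treated filters. Nonspecific binding was set with 10 µM 5-HT. IC50 came from four-parameter logistic regression, mean ± SEM of N experiments.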

[5] = system: Rattus norvegicus; experiment: Effect on in vivo accumulation of DOPA was measured in rat limbic system at 50(Micromol/kg) dose; type: functional; how it was run: as §2
[6] = system: Rattus norvegicus; experiment: Effect on in vivo accumulation of DOPA was measured in rat corpus striatum at 50(Micromol/kg) dose; type: functional; how it was run: as §2
[7] = system: Rattus norvegicus; experiment: Effect on in vivo accumulation of 5-HTP was measured in rat corpus striatum at 50(umol/kg) dose; type: functional; how it was run: as §2
[8] = system: Rattus norvegicus; experiment: Effect on in vivo accumulation of 5-HTP was measured in rat corpus striatum at 59(umol/kg) dose; type: functional; how it was run: as §2
[9] = system: Rattus norvegicus; experiment: Effect on in vivo accumulation of DOPA was measured in rat corpus striatum at 59(Micromol/kg) dose; type: functional; how it was run: as §2
[10] = system: Rattus norvegicus; experiment: Effect on in vivo accumulation of 5-HTP was measured in rat limbic system at 59(Micromol/kg) dose; type: functional; how it was run: as §2
[11] = system: Rattus norvegicus; experiment: Effect on in vivo accumulation of […] was measured in rat corpus striatum at 59(Micromol/kg) dose; type: functional; how it was run: as §2
[12] = system: Rattus norvegicus; experiment: Effect on in vivo accumulation of dopamine(DA) was measured in rat limbic system at 59(Micromol/kg) dose; type: functional; how it was run: as §1
[13] = system: Rattus norvegicus; experiment: Effect on in vivo accumulation of DOPA was measured in rat limbic system at 59(Micromol/kg) dose; type: functional; how it was run: as §2
[14] = system: Rattus norvegicus; experiment: Effect on in vivo accumulation of 5-HTP was measured in rat corpus striatum at 66(umol/kg) dose; type: functional; how it was run: as §2
[15] = system: Rattus norvegicus; experiment: Effect on in vivo accumulation of […] was measured in rat corpus striatum at 66(Micromol/kg) dose; type: functional; how it was run: as §2
[16] = system: Rattus norvegicus; experiment: Effect on in vivo accumulation of dopamine(DA) was measured in rat limbic system at 66(Micromol/kg) dose; type: functional; how it was run: as §1
[17] = system: Rattus norvegicus; experiment: Effect on in vivo accumulation of DOPA was measured in rat corpus striatum at 66(Micromol/kg) dose; type: functional; how it was run: as §2
[18] = system: Rattus norvegicus; experiment: Effect on in vivo accumulation of 5-HTP was measured in rat limbic system at 66(Micromol/kg) dose; type: functional; how it was run: as §2
[19] = system: Rattus norvegicus; experiment: Effect on in vivo accumulation of DOPA was measured in rat limbic system at 66(Micromol/kg) dose; type: functional; how it was run: as §2
[20] = target: T1, 5-hydroxytryptamine receptor 1A; experiment: Inhibitory activity tested in vitro at 5-hydroxytryptamine 1A receptor binding site in rat; how it was run: as §4
[21] = target: T1, 5-hydroxytryptamine receptor 1A; experiment: as §3; how it was run: as §4

| SMILES | Activity [8] | Activity [9] | Activity [10] | Activity [11] | Activity [12] | Activity [13] | other results |
| --- | --- | --- | --- | --- | --- | --- | --- |
| CCCN(CCC)[C@H]1Cc2c(O)cccc2C[C@H]1C (racemic) |  |  |  |  |  |  | Activity [1]: <678 ng/g; Activity [2]: 138 ng/g; Activity [3]: <2935 ng/g; IC50 [4]: 0.774 µM; Activity [5]: 436 ng/g; Activity [6]: 1059 ng/g; Activity [7]: <57.8 ng/g |
| CCCN[C@H]1Cc2c(O)cccc2C[C@@H]1C (racemic) | 101 ng/g | 1047 ng/g | 155 ng/g | 5877 ng/g | 1215 ng/g | 400 ng/g |  |
| COc1cccc2c1C[C@H](N)[C@@H](C)C2 (racemic) |  |  |  |  |  |  | Activity [14]: 90.2 ng/g; Activity [15]: <6863 ng/g; Activity [16]: 1243 ng/g; Activity [17]: <823 ng/g; Activity [18]: <106 ng/g; Activity [19]: 356 ng/g |
| CCCN(CCC)[C@H]1Cc2c(O)cccc2C[C@@H]1C (stereo in doubt; (+)) |  |  |  |  |  |  | IC50 [20]: 0.0605 µM |
| CCCN[C@H]1Cc2c(O)cccc2C[C@H]1C (racemic) | 69 ng/g | <633 ng/g | <98.1 ng/g | 4530 ng/g | 1058 ng/g | <283 ng/g |  |
| CCCN[C@H]1Cc2c(O)cccc2C[C@@H]1C (stereo in doubt; (+)-9) | <67.4 ng/g | 957 ng/g | 125 ng/g | 4249 ng/g | 1030 ng/g | 426 ng/g |  |
| CCCN[C@H]1Cc2c(O)cccc2C[C@H]1C (stereo in doubt; (-)-13) | 103 ng/g | 932 ng/g | 151 ng/g | 5365 ng/g | 1148 ng/g | 365 ng/g |  |
| CCCN(CCC)[C@H]1Cc2c(O)cccc2C[C@H]1C (stereo in doubt; (+)) |  |  |  |  |  |  | IC50 [20]: 2.42 µM |
| CCCN(CCC)[C@H]1Cc2c(O)cccc2C[C@@H]1C (racemic; form 2) |  |  |  |  |  |  | Activity [1]: <775 ng/g; Activity [2]: <79.3 ng/g; Activity [3]: <3871 ng/g; Activity [5]: 348 ng/g; Activity [6]: 792 ng/g; Activity [7]: <27.1 ng/g; IC50 [21]: 0.129 µM |
| CCCN(CCC)[C@H]1Cc2c(O)cccc2C[C@@H]1C (racemic; form 1) |  |  |  |  |  |  | IC50 [21]: 0.129 µM |
